Compound activity from PubChem.
KCNQ1 act – human KCNQ1 channel potentiation or activation. P51787. CHO-K1 KCNQ1, thallium flux FluxOR fluorescence; hits give high values. B-score at 10 µM. actives 0.35% (n = 310,000). AID 2648;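 active means fluorescence ratio B-score, a plate-corrected score, at least three library SD, with initial intensity B-score within 5 SD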
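System: CHO-K1 cells stably expressing KCNQ1 / Medium: assay buffer for compound exposure, DMSO matched across wells / Reagent: thallium- and potassium-containing depolarizing buffer / Compound: one concentration, matched DMSO / Incubation: 20 min compound pretreatment at room temperature / Measured by: kinetic FluxOR fluorescence, 10 s baseline plus 110 s post-stimulus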
KCNK9 inh – blocks the human KCNK9 two-pore domain potassium channel; HEK293 KCNK9, FluxOR thallium flux fluorescence; hits give low values; B-score at 10 µM; actives 1.2% (n = 310,000); AID 488922;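 active means ratio B-score over 3 SD below the library mean, with starting fluorescence within 5 SD of its mean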;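 further: negative B-score means less thallium flux so channel inhibition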
KCNQ1 block – human KCNQ1 channel inhibition; AID 2642; CHO-K1 KCNQ1, FluxOR thallium flux fluorescence; hits give high values; B-score at 10 µM; actives 1.3% (n = 310,000);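 active means compounds whose thallium flux B-score, printed positive for inhibition, exceeds three library SD while starting fluorescence stays within three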;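 further: channel opened by potassium depolarization with thallium stimulus after 20 min compound exposure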
hERG protect – compounds protecting human hERG from proarrhythmic drug block. Q12809. CHO-hERG, FluxOR thallium flux, dofetilide IC70 present. activation (rescue from dofetilide block), less the hit threshold, % at 10 µM. actives 0.51% (n = 310,000). AID 1511;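 active means activation above the mean of controls blocked by dofetilide plus 5 SD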;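 further: thallium influx through hERG after potassium depolarization seen as dye fluorescence rise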
KCNK3 inh – human KCNK3 channel inhibition, primary screen; CHO-KCNK3 thallium flux, FluxOR fluorescence; hits give low values; actives 0.84% (n = 340,000); O14649; B-score at 10 µM;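 active means B-score under library mean minus 4 SD, starting fluorescence ratio at most library mean plus 5 SD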;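 further: more negative B-score means stronger inhibition of thallium flux through KCNK3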
KCC2 mod – modulators of human KCC2 chloride dependent transport; B-score of Tl+ flux slope (higher = more flux/activation; lower = inhibition) at 10 µM; Q9H2X9; actives 2.2% (n = 190,000); KCC2 cells, thallium flux FluoZin-2 fluorescence;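 active means thallium flux slope and its plate-corrected score both differing from the plate sample mean at a set confidence after two filtering rounds, in either direction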;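 further: slope of fluorescence scaled to starting intensity during 10 to 20 s after thallium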
KCC2 sec1 – confirmation of human KCC2 transport modulators | shares compounds with KCC2 mod | HEK293-KCC2, thallium flux, FluoZin2 fluorescence; hits give high values | normalised thallium flux (F/F0 slope) at 10 µM | actives 15% (n = 3,700);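 active means thallium flux slope above the same plate's solvent-only control mean plus 3 SD; inconclusive means the two replicate wells disagree; inactive means no significant difference from solvent-only control wells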
KCC2 bumet counter – thallium flux despite bumetanide block in KCC2 cells, secondary assay 3 | normalized thallium flux at 10 µM | HEK293-KCC2 + bumetanide/ouabain, thallium flux FluoZin2; hits give high values | shares compounds with KCC2 mod | actives 49% (n = 3,700) | AID 1714;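 active means thallium entry rate above the same plate's blocked-transporter control wells by more than 3 SD; inconclusive means the two repeat wells disagree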;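 further: raw slope of fluorescence over initial fluorescence between 10 and 20 s after thallium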
KCC2 sec2 – confirmation of human KCC2 transport modulators. shares compounds with KCC2 mod. HEK293-KCC2, thallium flux FluoZin2 fluorescence; actives lie on both sides; F/F0 rise rate, 10–20 s post-thallium. normalized thallium flux at 10 µM. actives 23% (n = 3,700);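 active means thallium flux slope more than 3 SD above or below the plate's solvent-only control mean, mostly below; inconclusive means the two repeat wells disagreed; inactive means no significant shift from solvent-only controls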;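 further: raw slope with 0.1% DMSO as baseline and bumetanide as block control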
HEK293 Tl flux – parental HEK flux effect, counter-screen | shares compounds with KCC2 mod | HEK293 parental cells, thallium flux FluoZin2, ouabain; baseline-ratio fluorescence slope, 10–20 s after thallium | thallium flux rate (normalised fluorescence) at 10 µM | actives 46% (n = 3,700);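 active means thallium flux rate significantly above the same plate's solvent-only control wells, beyond their mean plus 3 SD; inconclusive means the two replicate wells gave conflicting results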
KCC2 ouabain – confirmation of human KCC2 modulators with ouabain | shares compounds with KCC2 mod | AID 1717 | raw Tl+ flux slope (below DMSO = inhibition, above = activation) at 10 µM | HEK293-KCC2, thallium flux FluoZin2 fluorescence; bidirectional: low = inhibitor, high = activator | actives 48% (n = 3,700);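 active means thallium flux slope beyond 3 SD from same-plate DMSO control mean in most replicates, usually higher, sometimes lower; inconclusive means repeat tests gave conflicting results; inactive means no significant difference from controls in most replicates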;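 further: slope of initial-normalized fluorescence between seconds 10 and 20 after thallium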
HEK counter2 – acts in parental HEK cells, second KCC2 counter-screen. thallium flux slope at 10 µM. actives 33% (n = 3,700). HEK293 parental, thallium flux FluoZin-2 fluorescence slope. AID 1718. shares compounds with KCC2 mod;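 active means thallium flux slope above the same plate's solvent-control mean plus 3 SD in both duplicate wells; inconclusive means duplicate wells that disagreed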;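 further: run without ouabain in cells lacking the KCC2 cotransporter; slope of fluorescence scaled to its starting value between 10 and 20 s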
An asterisk follows results filed as active; i = inactive; ? = inconclusive; · = no result given. A selection: hits, their analogues and other compounds. The true share with any hit is near 4.1%.

SMILES	KCNQ1 act	KCNK9 inh	KCNQ1 block	hERG protect	KCNK3 inh	KCC2 mod	KCC2 sec1	KCC2 bumet counter	KCC2 sec2	HEK293 Tl flux	KCC2 ouabain	HEK counter2
C/C(=N/NC(=O)c1ccc2c(c1)OCO2)c1ccc(Br)s1	i	i	i	-2.4	i	6.32*	0.01	0.0152*	0.0343	?	?	?
CCC(=O)Nc1cccc(NC(=S)NC(=O)c2ccc(Cl)cc2Cl)c1	i	i	i	-4.4	i	0.463	·	·	·	·	·	·
CN1/C(=C\C(=O)c2cccnc2)C(C)(C)c2ccccc21	i	i	i	-12.8	i	-0.651	·	·	·	·	·	·
Cc1cc(Br)ccc1OCC(=O)NNC(=O)c1cnccn1	i	i	i	-1.6	i	8.78*	0.017	0.027*	?	0.0222*	0.0281*	0.0236*
CCOC(=O)SC1=N/C(=C\c2ccc(N(C)C)cc2)C(=O)S1	8*	i	i	-7.3	i	19.4*	0.017*	0.0211*	0.0295	0.0134*	0.0285*	0.0106*
O=c1oc2ccccc2c(Nc2ccc3ccccc3c2)c1[N+](=O)[O-]	i	i	i	-11.5	i	-3.78*	0.00911	0.0072	0.0312	0.00422	0.0152*	0.0114
COCCNC(=S)NC(=O)c1ccc(C(C)(C)C)cc1	i	i	i	-12.7	i	8.36*	0.00975	0.0246*	0.03	?	0.0192	0.0106
COC(=O)c1ccc(OCc2nn[nH]n2)cc1	i	i	i	-2.2	i	·	·	·	·	·	·	·
O=S1(=O)CCN2C(=N1)Sc1c2ccc2c1CCCC2	i	i	i	-8.2	i	7.72*	0.00975	0.00526	0.0326	0.00721	0.0223	0.0101
CCOc1ccc2nc(NC(=O)c3ccccn3)sc2c1	i	i	i	-6.7	i	6.41*	?	0.0278*	0.0281	0.0134*	0.0302*	?
CCN1CCN(C(=O)c2ccc(COc3ccc(Cl)cc3)o2)CC1	i	i	i	-5.3	i	-1.01	·	·	·	·	·	·
COCCN1CC(=O)N(c2cccc(C)c2C)C(c2ccc(Cl)cc2)C1=O (stereo not drawn)	i	i	i	-7.3	i	-0.0478	·	·	·	·	·	·
COC(=O)CCCC1=CC2=C(c3ccccc3)C(=O)C(C)(OC(=O)C3CCCC3)C(=O)C2=CN1Cc1ccc(OC)cc1 (stereo not drawn)	i	i	i	-14.7	i	-2.6*	0.0147	0.00423	0.0295	0.00654	0.0156	0.00874
O=c1c2c3c(sc2nc(NCCO)n1Cc1ccco1)CCCCC3	i	i	i	-2.0	i	-0.504	·	·	·	·	·	·
CCN(CC(=O)NC(C)(C)C)C(=O)COc1c(Cl)cc(Cl)c2ccc(C)nc12	i	i	i	-13.8	i	88.2*	0.02*	0.113*	0.0357	?	0.0898*	?
COc1ccc(-c2c(-c3ccc(C#N)cc3)oc(=O)c3cc(OC)c(OC)cc23)cc1	·	·	·	·	i	·	·	·	·	·	·	·
